Where only a bound is given, the exact number is not on record here.

The values below come from ChEMBL document CHEMBL1157704, “Potent activity against K562 cells by polyamide-seco-CBI conjugates targeting histone H4 genes” (Bioorg Med Chem, 2010).

What all share (assay type): functional
For test [1], the system named is K562. In words: Effect on LGALS12 gene expression in human K562 cells assessed as change in mRNA transcript expression at 10 nM after 48 hrs by DNA microarray analysis relative to control. In outline:
(§1)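 K562 CML cells (b3a2 Bcr-Abl) in standard ATCC-recommended culture, exposed once to 10 nM conjugate and harvested at 48 h. Untreated controls were also collected at 48 h. Transcripts were profiled on Human Gene 1.0 ST whole-genome oligonucleotide arrays, and each treated level was expressed relative to the untreated control, with a cutoff of at least twofold change.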

Test [2] concerns K562. Briefly: Effect on NET1 gene expression in human K562 cells assessed as change in mRNA transcript expression at 10 nM after 48 hrs by DNA microarray analysis relative to control. In outline:
as §1

The test system of test [3] is K562. Briefly: Effect on PPP1R15A gene expression in human K562 cells assessed as change in mRNA transcript expression at 10 nM after 48 hrs by DNA microarray analysis relative to control. An outline of the steps: as §1
Test [4] concerns K562. In words: Effect on NDUFS4 gene expression in human K562 cells assessed as change in mRNA transcript expression at 10 nM after 48 hrs by DNA microarray analysis relative to control. In outline: as §1
Test [5] concerns K562. In words: Effect on HIST1H1D gene expression in human K562 cells assessed as change in mRNA transcript expression at 10 nM after 48 hrs by DNA microarray analysis relative to control. In outline:
(§2)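 Transcripts were profiled on Affymetrix GeneChip Human Gene 1.0 ST arrays in K562 cells treated at 10 nM. Treated cells were collected at 6, 12, 24 and 48 h; untreated controls were collected at 48 h. Transcripts changed at least twofold versus control were scored.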

Test [6] relates to K562. In words: Effect on HIST1H4D gene expression in human K562 cells assessed as down-regulation of mRNA transcript expression at 10 nM after 48 hrs by DNA microarray analysis relative to control. An outline of the steps: as §2
Test [7] has as its system K562. Briefly: Effect on LOC85389 gene expression in human K562 cells assessed as change in mRNA transcript expression at 10 nM after 48 hrs by DNA microarray analysis relative to control. In outline:
as §1

`CC(=O)Nc1cn(C)c(C(=O)Nc2cn(C)c(C(=O)NCCC(=O)Nc3cn(C)c(C(=O)NCCCC(=O)Nc4cc(C(=O)Nc5cn(C)c(C(=O)Nc6ccc7[nH]c(C(=O)N8CC(CCl)c9c8cc(O)c8ccccc98)cc7c6)n5)n(C)c4)n3)n2)n1` (configuration not stated): the “fold change (FC)” value in test [1] is listed as “>=2”; in test [2], “>=2”; in test [3], “>=2”; in test [4], “>=2”; in test [5] it was “>=2”; in test [6] it was 2.43. Moreover, the “fold change (FC)” value in test [7] is listed as “>=2”.
